Assay outcomes (PubChem)
Lmaj promast: Leishmania major promastigote growth inhibition, primary screen | Leishmania major promastigotes, resazurin fluorescence viability | inhibition, % at 10 µM | hit rate 9% among 200,000; in the data active = inhibition above about 50%;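 also: promastigotes grown with compound for 44 hours at 28 °C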
Dynein transport: inhibitors of GR-EGFP nuclear translocation, primary screen, dynein cargo transport inhibitor project, imaging, high-content, 3617.4 mouse cells; test concentration mostly 20 µM; stimulated with dexamethasone, 1 µM; stronger effect = lower value; z-score, hits read low; hit rate 0.47% among 220,000;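 active = plate z-score of nuclear minus cytoplasmic receptor signal below a set negative limit, without overly bright fluorescence or cell loss, cut at about -3.5 in these data, passing the limit was not always enough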;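 also: z-score of nuclear minus cytoplasmic ring GR-EGFP intensity difference per well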
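Schedule: 48 h induction, then 1 h compound, then 30 min agonist, 37 °C. Buffer or medium: tetracycline-free induction medium containing charcoal-stripped FBS. Reagent: 1.0 µM final dexamethasone stimulus. Evaluation: nuclear versus cytoplasmic GR-EGFP signal, averaged per well. Signal: high-content fluorescence imaging after fixation.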
CHOP UPR activ: activators of apoptotic CHOP UPR arm, primary screen, cell-based, CHO-CHOP luciferase reporter, luminescence, uHTS; activation, % at 10 µM; AID 449763, 2010; UPR activation; percent of tunicamycin response over DMSO baseline; hit rate 0.34% among 330,000;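 active = at 10 µM dose, activation of 40% or more, normalized to positive control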
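measured by = luciferase luminescence | assay system = CHO-CHOP cells, stable luciferase reporter of PERK-eIF2a-CHOP signalling | amount = 500 reporter cells seeded per well | timing = 6 h compound exposure at 37 °C after overnight seeding | controls = positive tunicamycin 10 µg/mL, negative DMSO alone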
UPR XBP1 act: activators of adaptive XBP1 UPR arm, primary screen, cell-based, CHO-XBP1 luciferase reporter, luminescence, uHTS | IRE1-XBP1 UPR activation; percent of tunicamycin response, DMSO as zero | activation, % at 20 µM | hit rate 0.33% among 330,000;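 active = versus positive control, 20 µM dose yields 30% or more activation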
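Test system: CHO-XBP1 luciferase reporter cells | Buffer or medium: Serum-containing F12 medium, 10% FBS | Schedule: 6 h compound exposure at 37 °C, 5% CO2 | Detection: Steady-Glo luciferase glow luminescence, 10 min after reagent addition | Read-out basis: Activation, % of tunicamycin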
T cruzi repl: inhibitors of intracellular T. cruzi growth, primary screen, luminescence, NIH3T3 host cells; T. cruzi beta-gal in NIH3T3, 90 h; inhibition, % (test concentration not listed); hit rate 1.4% among 300,000;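 active = mean inhibition across valid replicates above about 55%, limit read from the data; inconclusive = mean below that limit but half or more replicates reach it; inactive = mean below it, under half of replicates reach it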;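 also: signal also drops with host cell toxicity which is not excluded here; higher percent means less beta-gal luminescence so fewer parasites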
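Test system: β-gal T. cruzi (Tulahuen C4) inside NIH/3T3 cells / Quantity: 5,000 cells/well / Measured by: luminescence from GalScreen with 0.05% NP40, read after 60 min / Medium: DMEM plus 2% FBS / Measure: parasite load inhibition, % / Reagent: Tulahuen C4 trypomastigotes, 5000/well / Schedule: co-culture of at least 90 h after 3 h attachment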
CHOP inhibitor: inhibitors of CHOP promoter induction, primary screen, cell-based, unfolded protein response, luciferase reporter | CHO-K1 CHOP-promoter luciferase, tunicamycin-induced, 15-18 h | inhibition, % at 10 µM | hit rate 3.8% among 220,000;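 active = compounds that reduced the stress-induced luciferase reporter signal by more than about 70% of percent inhibition, limit read from the data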
Numbers stand for hits; 0 = inactive; ? = inconclusive; - = not tested or not shown. This excerpt belongs to a sample that is enriched for hits.

SMILES	Lmaj promast	Dynein transport	CHOP UPR activ	UPR XBP1 act	T cruzi repl	CHOP inhibitor
O=C(O)/C=C\C(=O)Nc1cccc(C(=O)Nc2cccc(O)c2)c1	0	0	0	0	0	0
S=C(Nc1cccnc1)N1CCN(c2ccccc2Cl)CC1	-	-	0	0	0	-
CCOc1ccc(CN2CCN(Cc3cccn3-c3cccnc3)CC2CCO)cc1 (configuration not stated)	0	0	0	0	60	0
Cc1cccc(NC(=O)c2ccc(CN3CCc4ccccc4C3)cc2)c1C	57.0	0	0	0	0	0
CCNC(=O)COc1ccc(CC)cc1	0	0	0	0	0	0
COc1ccc(N(C(C)=O)S(=O)(=O)c2cc(OC)ccc2OC)cc1	0	0	0	0	0	0
CN(C)N1C(N)=C(C#N)C(c2ccsc2)C2=C1CCCC2=O (configuration not stated)	0	0	0	0	0	0
CC(C)N(CCCNC(=O)Cn1c(=O)c2cccn2c2ccccc21)Cc1ccccc1	-	-	0	0	0	-
NC(=O)c1sc2nc(N3CCCCC3)c3c(c2c1N)CCCC3	0	0	0	0	0	92
Cc1[nH]n(-c2ccccc2)c(=S)c1C=Nc1cccc([N+](=O)[O-])c1	0	0	0	0	0	80
Cc1cccc(N2CCN(C(=O)C3CCCCC3)CC2)c1C	0	0	0	0	0	96
CC(C)C(NC(=O)C12CC3CC(CC(C3)C1)C2)C(=O)N/N=C/C1=C(N2CCOCC2)C(=C\c2cccc([N+](=O)[O-])c2)/CC1 (configuration not stated)	97	0	0	0	56	0
CCN(Cc1cccc(OC)c1)CC1CCCN(CCc2cccc(OC)c2)C1 (configuration not stated)	-	-	0	0	0	-
CSc1ccccc1NC(=O)CN(Cc1ccc(Cl)cc1)S(C)(=O)=O	0	0	0	0	0	76.8
Cc1cccc2sc(NC(=O)Cn3c(C)csc3=O)nc12	-	-	0	0	-	-
CC1(c2ccc(NC(=O)c3ccccc3F)cc2)CC1(Cl)Cl (configuration not stated)	-	-	0	0	0	-
CC(=O)O[C@H]1C(=O)[C@@]2(C)C([C@H](OC(=O)c3ccccc3)[C@]3(O)C[C@H](OC(=O)[C@H](O)[C@@H](NC(=O)c4ccccc4)c4ccccc4)C(C)=C1C3(C)C)[C@]1(OC(C)=O)CO[C@@H]1C[C@H]2O (some centres not stated)	-	-	0	0	61	-
COC(=O)c1ccccc1NC(=S)N(Cc1ccc2c(c1)OCO2)Cc1cc2cc(C)ccc2[nH]c1=O	99.4	0	0	0	0	0
N#Cc1ncc(-c2ccc3c(c2)OCCOCCOCCOCCOCCO3)nc1C#N	96	0	0	0	0	106
O=C(NC(=S)N1CCCc2ccccc21)c1ccc(Cl)cc1	64	0	-	-	-	0
Cc1cc(C(=O)Nc2ccc3c(c2)OCCO3)c2ccccc2n1	0	0	0	0	0	0
COC(=O)c1c(NC(=O)c2c(-c3ccccc3Cl)noc2C)sc2c1CCC2	0	0	0	0	0	81
Cc1cc(N2CCCC2=O)cc(C)c1S(=O)(=O)NCCOc1ccc(C(C)(C)C)cc1	0	0	0	0	0	78
Cc1cccc(OCCC(=O)Nc2ccc(N3CCOCC3)cc2N2CCOCC2)c1	-	-	0	0	-	-
CC(C)(C)c1nnc(N/N=C/c2ccccc2O)n(N)c1=O	98	0	0	0	0	0
SMILES	Lmaj promast	Dynein transport	CHOP UPR activ	UPR XBP1 act	T cruzi repl	CHOP inhibitor
Cc1ccc(C(=O)Nc2cccc(C(=O)NCc3ccccc3)c2)cc1	52	0	0	0	0	0
O=C1CCN(CCc2ccccc2)CCN1CCSc1ccccc1	-	-	0	0	0	-
O=C1CCCC2=C1C(c1ccc(Cl)cc1)n1c(s/c(=C\c3ccc4ccncc4c3)c1=O)=N2 (configuration not stated)	98	0	0	0	0	0
COc1ccccc1NC(=O)c1ccc2[nH]c(C)c(C)c2c1	-	-	0	0	0	-
Cc1ncc(CO)c(/C=N/NC(=S)Nc2ccc(Cl)c(Cl)c2)c1O	73	0	0	0	0	0
CCc1ccc(C(C)NC(=O)C2(C)CC2(Br)Br)cc1 (configuration not stated)	54	0	0	0	0	0
CC(=O)c1cccc(NC(=O)C(=O)c2cn(CC(=O)N3CCCCC3)c3ccccc23)c1	0	0	0	0	0	0
CCN(CC)C(=O)Cn1cnc2sc(C(=O)NCCCN3CCOCC3)c(C)c2c1=O	-	-	0	0	0	-
CC(=O)Nc1nc(-c2cc([N+](=O)[O-])cs2)cs1	75	0	0	0	-	0
